Results: ChEMBL document CHEMBL3227919, “Development of ethyl 3,4-dihydro-4-oxopyrimido[4,5-b]quinoline-2-carboxylate, a new prototype with oral antiallergy activity” (1979)
Activity calls are given as the source filed them. No cut-off for these calls is given here.

Key:
[1] = tested on: Rattus norvegicus; experiment: Antiallergic activity in po dosed rat assessed as inhibition of passive cutaneous anaphylaxis; assay type: functional
[2] = tested on: Rattus norvegicus; experiment: Antiallergic activity in Wistar Charles River rat assessed as inhibition of histamine-induced passive cutaneous anaphylaxis at 1 mg/kg, iv relative to control; assay type: functional
[3] = tested on: Rattus norvegicus; experiment: Antiallergic activity in po dosed Wistar Charles River rat assessed as inhibition of histamine-induced passive cutaneous anaphylaxis; assay type: functional
[4] = tested on: Rattus norvegicus; experiment: Antiallergic activity in Wistar Charles River rat assessed as inhibition of histamine-induced passive cutaneous anaphylaxis at 30 mg/kg, iv relative to control; assay type: functional
[5] = tested on: Rattus norvegicus; experiment: Antiallergic activity in Wistar Charles River rat assessed as inhibition of histamine-induced passive cutaneous anaphylaxis at 3 mg/kg, iv relative to control; assay type: functional
[6] = tested on: Rattus norvegicus; experiment: Antiallergic activity in Wistar Charles River rat assessed as inhibition of histamine-induced passive cutaneous anaphylaxis at 0.1 mg/kg, iv relative to control; assay type: functional
[7] = tested on: Rattus norvegicus; experiment: Antiallergic activity in Wistar Charles River rat assessed as inhibition of histamine-induced passive cutaneous anaphylaxis at 10 mg/kg, iv relative to control; assay type: functional
[8] = tested on: Rattus norvegicus; experiment: Antiallergic activity in Wistar Charles River rat assessed as inhibition of histamine-induced passive cutaneous anaphylaxis at 100 mg/kg, po relative to control; assay type: functional
[9] = tested on: Rattus norvegicus; experiment: Antiallergic activity in po dosed rat assessed as inhibition of antigen-induced passive cutaneous anaphylaxis relative to DSCG; assay type: functional
[10] = tested on: Rattus norvegicus; experiment: Antiallergic activity in po dosed rat assessed as inhibition of antigen-induced passive cutaneous anaphylaxis; assay type: functional
[11] = tested on: Rattus norvegicus; experiment: Antiallergic activity in Wistar Charles River rat assessed as inhibition of histamine-induced passive cutaneous anaphylaxis at 30 mg/kg, po relative to control; assay type: functional
[12] = tested on: Rattus norvegicus; experiment: Antiallergic activity in Wistar Charles River rat assessed as inhibition of histamine-induced passive cutaneous anaphylaxis at 10 mg/kg, po relative to control; assay type: functional
[13] = tested on: Rattus norvegicus; experiment: Antiallergic activity in Wistar Charles River rat assessed as inhibition of histamine-induced passive cutaneous anaphylaxis at 3 mg/kg, po relative to control; assay type: functional
[14] = tested on: Rattus norvegicus; experiment: Antiallergic activity in Wistar Charles River rat assessed as inhibition of histamine-induced passive cutaneous anaphylaxis at 1 mg/kg, po relative to control; assay type: functional
[15] = tested on: Rattus norvegicus; experiment: Inhibition of carrageenan-induced foot edema in rat at 10 mg/kg, po; assay type: functional, organism-based; parameters: dose 10 mg/kg
[16] = tested on: Cavia porcellus; experiment: Inhibition of histamine-induced bronchoconstriction in guinea pig up to 100 mg/kg, po; assay type: functional, organism-based; parameters: dose 100 mg/kg
[17] = tested on: Rattus norvegicus; experiment: Antiallergic activity in Wistar Charles River rat assessed as inhibition of histamine-induced passive cutaneous anaphylaxis at 50 mg/kg, ip relative to control; assay type: functional; conditions: route intraperitoneal
[18] = tested on: Rattus norvegicus; experiment: Antiallergic activity in Wistar Charles River rat assessed as inhibition of histamine-induced passive cutaneous anaphylaxis at 30 mg/kg, ip relative to control; assay type: functional; conditions: route intraperitoneal
[19] = tested on: Homo sapiens; experiment: Antiallergic activity in po dosed human assessed as concentration required to inhibit antigen-induced clinical asthma; assay type: functional
[20] = tested on: Rattus norvegicus; experiment: Antiallergic activity in po dosed Wistar rat assessed as inhibition of ovalbumin-induced passive cutaneous anaphylaxis relative to DSCG; assay type: functional
[21] = tested on: Homo sapiens; experiment: Antiallergic activity in po dosed human assessed as oral active dose; assay type: functional
[22] = tested on: Rattus norvegicus; experiment: Antiallergic activity in po dosed Wistar rat assessed as inhibition of ovalbumin-induced passive cutaneous anaphylaxis; assay type: functional
In short: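 Male Charles River Wistar rats, 170-210 g. Reaginic egg-albumin antiserum was raised with Bordetella pertussis or Al(OH)3, then diluted to give a 15-mm wheal and injected intradermally (0.1 mL) into shaved back skin. After 48 h, drug or saline was given, then 2.5 mg Evans blue plus 5 mg egg albumin in saline. Each site was scored as diameter (mm) × dye-intensity grade (0.5-4), summed per group of 5 or 7 rats and compared with saline controls.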

SMILES: CCOC(=O)CCc1n[nH]c2ccc(CC)cc2c1=O
- ED50 [1]: 4 mg/kg

SMILES: O=C([O-])c1cc(=O)c2c(OCC(O)COc3cccc4oc(C(=O)[O-])cc(=O)c34)cccc2o1.[Na+].[Na+] [CROMOLYN SODIUM]
- inhibition in vivo at 1 mg/kg [2]: 55%
- ED50 [3]: 1 mg/kg
- inhibition in vivo at 30 mg/kg [4]: 99%
- inhibition in vivo at 3 mg/kg [5]: 77%
- inhibition in vivo at 0.1 mg/kg [6]: 14%
- inhibition in vivo at 10 mg/kg [7]: 90%
- Activity [8]: inactive

SMILES: O=C(O)c1cc(=O)c2cc3c(=O)cc(C(=O)O)[nH]c3c(Cl)c2[nH]1
- fold change (FC) [9]: 50
- ED50 [10]: < 25.5 mg/kg

SMILES: O=C(O)c1nc2c(C(F)(F)F)cc(Cl)cc2c(=O)[nH]1
- inhibition in vivo at 10 mg/kg [7]: 0%

SMILES: O=C(O)c1nc2nc3ccccc3cc2c(=O)[nH]1
- inhibition in vivo at 30 mg/kg [11]: 57%
- inhibition in vivo at 1 mg/kg [2]: 92%
- inhibition in vivo at 10 mg/kg [12]: 0%
- inhibition in vivo at 100 mg/kg [8]: 96%

SMILES: O=C(O)c1nc2ccc([N+](=O)[O-])cc2c(=O)[nH]1
- inhibition in vivo at 30 mg/kg [4]: 67%

SMILES: Cc1nc(O)c2cc3ccccc3cc2n1
- inhibition in vivo at 3 mg/kg [5]: 15%

SMILES: O=C(O)c1nc2ccccc2c(=O)[nH]1
- inhibition in vivo at 10 mg/kg [7]: 52%

SMILES: CCOC(=O)c1nc(O)c2cc3ccccc3nc2n1
- inhibition in vivo at 30 mg/kg [11]: 72%
- inhibition in vivo at 1 mg/kg [2]: 98%
- ED50 [3]: 3 mg/kg
- inhibition in vivo at 10 mg/kg [12]: 75%
- inhibition in vivo at 3 mg/kg [13]: 53%
- inhibition in vivo at 1 mg/kg [14]: 12%
- inhibition in vivo at 0.1 mg/kg [6]: 47%
- inhibition [15]: inactive
- inhibition [16]: inactive
- inhibition [7]: inactive
- inhibition in vivo at 100 mg/kg [8]: 80%

SMILES: O=c1[nH]cnc2nc3ccccc3cc12
- inhibition in vivo at 3 mg/kg [5]: 33%
- inhibition in vivo at 10 mg/kg [7]: 4%

SMILES: CCOC(=O)c1nc2ncccc2c(=O)[nH]1
- inhibition in vivo at 1 mg/kg [2]: 6%
- inhibition in vivo at 3 mg/kg [5]: 66%
- inhibition in vivo at 10 mg/kg [7]: 96%
- Activity [8]: inactive

SMILES: CCCOc1ccccc1-c1nc2[nH]nnc2c(=O)[nH]1 [ZAPRINAST]
- ED50 [1]: 0.2 mg/kg

SMILES: CCOC(=O)c1nc2cc(OC)c(OC)cc2c(=O)[nH]1
- inhibition in vivo at 30 mg/kg [4]: 80%
- Activity [8]: inactive

SMILES: O=C(O)c1nc2c(Br)cc(Br)cc2c(=O)[nH]1
- inhibition in vivo at 50 mg/kg [17]: 0%

SMILES: O=C(O)c1nc2cc3ccccc3cc2c(=O)[nH]1
- inhibition in vivo at 1 mg/kg [2]: 14%
- inhibition in vivo at 3 mg/kg [5]: 36%
- inhibition in vivo at 10 mg/kg [7]: 100%
- inhibition in vivo at 100 mg/kg [8]: 0%

SMILES: CCOC(=O)c1nc2cc(OC(=O)c3ccccc3)c(OC)cc2c(=O)[nH]1
- inhibition in vivo at 10 mg/kg [7]: 14%

SMILES: CCc1ccc2occ(-c3nnn[nH]3)c(=O)c2c1
- fold change (FC) [9]: 4
- ED50 [10]: 7 mg/kg

SMILES: CCOC(=O)c1nc2cc3ccccc3cc2c(=O)[nH]1
- inhibition in vivo at 30 mg/kg [18]: 27%
- inhibition in vivo at 100 mg/kg [8]: 38%

SMILES: O=c1[nH]cnc2cc3ccccc3cc12
- inhibition in vivo at 3 mg/kg [5]: 31%

SMILES: CCCc1c2c(c(O)c3c(=O)cc(C(=O)O)oc13)CCCC2 [PROXICROMIL]
- fold change (FC) [9]: 0.19
- Activity [19]: 4.6 mg
- ED50 [10]: 15.5 mg/kg

SMILES: O=c1[nH]c(=O)c2cc3ccccc3nc2[nH]1
- inhibition in vivo at 3 mg/kg [5]: 41%

SMILES: COc1cccc2c(=O)c(CO)coc12
- ED50 [1]: 2 mg/kg

SMILES: O=C(O)CCc1nc2cc3ccccc3cc2c(=O)[nH]1
- inhibition in vivo at 10 mg/kg [7]: 7%

SMILES: Cc1cc2c(cc1C)C(=O)C([N+](=O)[O-])C2=O
- fold change (FC) [20]: 25
- Activity [21]: 2 mg/kg
- ED50 [22]: 1 mg/kg

SMILES: COc1cc2nc(C(=O)O)[nH]c(=O)c2cc1OC
- inhibition in vivo at 30 mg/kg [4]: 69%
- Activity [8]: inactive

SMILES: CCOC(=O)c1nc2c(C(F)(F)F)cc(Cl)cc2c(=O)[nH]1
- inhibition in vivo at 10 mg/kg [7]: 0%
